Data: ChEMBL document CHEMBL1938351, “The discovery of potent antagonists of NPBWR1 (GPR7)” (Bioorg Med Chem Lett, 2012)
The source made the active and inactive calls. The rule behind the calls is not given here.

Legend:
[1] = molecular target: T1, Neuropeptides B/W receptor type 1 (Mus musculus, UniProt P49681); assay: Displacement of [125]-hNPW23 from mouse NPBWR1 expressed in CHO-K1 cells membrane by scintillation proximity assay; type: cell membranes
T1 sequence (P49681 whole entry): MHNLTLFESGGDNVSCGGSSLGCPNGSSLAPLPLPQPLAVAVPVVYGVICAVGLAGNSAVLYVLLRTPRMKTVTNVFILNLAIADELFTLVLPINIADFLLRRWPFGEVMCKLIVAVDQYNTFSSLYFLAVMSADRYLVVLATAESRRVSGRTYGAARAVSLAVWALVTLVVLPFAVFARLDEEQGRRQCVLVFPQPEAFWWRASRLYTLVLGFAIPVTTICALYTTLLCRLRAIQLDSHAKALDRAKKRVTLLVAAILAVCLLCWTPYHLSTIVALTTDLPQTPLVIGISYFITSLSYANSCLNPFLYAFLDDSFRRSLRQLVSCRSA

[2] = molecular target: T1, Neuropeptides B/W receptor type 1; assay: Antagonist activity at mouse NPBWR1 expressed in CHO-K1 cells assessed as inhibition of hNPW23 and forskolin-stimulated cAMP production after 1 hr by TR-FRET assay; type: functional, cell-based
LLC-PK1 = assay: P-glycoprotein-mediated efflux in pig LLC-PK1 cells expressing MDR1; type: cell-based; details: Sus scrofa
[3] = Metabolic stability in mouse liver microsomes assessed as compound remaining after 30 mins; type: ADME, Microsome; details: read-out: Stability
Method in brief: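 Compounds were incubated with mouse liver microsomes. The read-out was the percentage of parent compound remaining at 30 min.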

[4] = molecular target: T2, Neuropeptides B/W receptor type 1 (Homo sapiens, UniProt P48145); assay: Displacement of [125]-hNPW23 from human NPBWR1 expressed in CHO-K1 cells membrane by scintillation proximity assay; type: cell membranes
T2 sequence (P48145 whole entry): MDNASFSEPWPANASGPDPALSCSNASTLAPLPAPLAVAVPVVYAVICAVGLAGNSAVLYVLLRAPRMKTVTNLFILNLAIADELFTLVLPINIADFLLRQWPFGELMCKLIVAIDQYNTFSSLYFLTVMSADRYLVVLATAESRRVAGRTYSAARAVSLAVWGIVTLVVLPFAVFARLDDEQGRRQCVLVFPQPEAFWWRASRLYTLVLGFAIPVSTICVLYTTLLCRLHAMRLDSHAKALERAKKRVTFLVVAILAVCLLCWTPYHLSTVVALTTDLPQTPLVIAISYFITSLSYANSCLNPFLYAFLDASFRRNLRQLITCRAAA

[5] = molecular target: T2, Neuropeptides B/W receptor type 1; assay: Antagonist activity at human NPBWR1 expressed in CHO-K1 cells assessed as inhibition of hNPW23 and forskolin-stimulated cAMP production after 1 hr by TR-FRET assay; type: functional, cell-based

| Structure (SMILES) | IC50 [1] [nM] | IC50 [2] [nM] | Activity (LLC-PK1) | remaining at 0.5 h [3] [%] | IC50 [4] [nM] | IC50 [5] [nM] |
| --- | --- | --- | --- | --- | --- | --- |
| COc1ccc(C2(N[C@@H]3CC[C@H](C(=O)N4CCN(c5ccc(Cl)cn5)CC4)[C@@H](c4ccsc4)C3)CCC2)cc1 | 3.1 | 20 |  |  |  |  |
| O=C([C@H]1CC[C@@H](NC2(c3ccccc3Br)CCC2)C[C@@H]1c1ccsc1)N1CCN(c2ccc(Cl)cn2)CC1 | 2200 | 2210 |  |  |  |  |
| COc1ccc(C2(N[C@@H]3CC[C@H](C(=O)N4CCN(c5nnc(C(F)(F)F)s5)CC4)[C@@H](c4ccsc4)C3)CCC2)cc1 |  |  | Active | < 10 |  |  |
| CC(C)(N[C@@H]1CC[C@H](C(=O)N2CCN(c3ccc(Cl)cn3)CC2)[C@@H](c2ccsc2)C1)c1ccc(Cl)cc1 | 27 | 1700 |  |  |  |  |
| COc1ccc(C(C)(C)N[C@@H]2CC[C@H](C(=O)N3CCN(c4ccc(Cl)cn4)CC3)[C@@H](c3ccsc3)C2)cc1 | 11 | 43 |  |  |  |  |
| COc1ccc(C(C)(C)N[C@@H]2CC[C@H](C(=O)N3CCN(c4nc5ccccc5[nH]4)CC3)[C@@H](c3ccsc3)C2)cc1 |  |  | Active | < 10 |  |  |
| COc1ccc([C@@H](C)N[C@@H]2CC[C@H](C(=O)N3CCN(c4ccc(Cl)cn4)CC3)[C@@H](c3ccsc3)C2)cc1 | 25 | 360 | Active | 0 | 324 | 1920 |
| O=C([C@H]1CC[C@@H](NC2(c3ccc(Br)cc3)CCC2)C[C@@H]1c1ccsc1)N1CCN(c2ccc(Cl)cn2)CC1 | 82 | 601 |  |  |  |  |
| C[C@@H](N[C@@H]1CC[C@H](C(=O)N2CCN(c3ccc(Cl)cn3)CC2)[C@@H](c2ccsc2)C1)c1ccccc1 | 217 | 981 |  |  |  |  |
| COc1ccc(C2(N[C@@H]3CC[C@H](C(=O)N4CCN(c5nc6ccccc6s5)CC4)[C@@H](c4ccsc4)C3)CCC2)cc1 | 0.33 | 1.8 | Active | < 10 |  |  |
| COc1ccc(CN[C@@H]2CC[C@H](C(=O)N3CCN(c4ccc(Cl)cn4)CC3)[C@@H](c3ccsc3)C2)cc1 | 1520 | 3590 |  |  |  |  |
| COc1ccc(C2(N[C@@H]3CC[C@H](C(=O)N4CCN(c5ccc(Cl)cn5)CC4)[C@@H](c4ccsc4)C3)CC2)cc1 | 56 | 523 |  |  |  |  |
| COc1ccc([C@@H](C)N[C@@H]2CC[C@H](C(=O)N3CCN(c4nc5ccccc5[nH]4)CC3)[C@@H](c3ccsc3)C2)cc1 | 8.3 | 20 |  |  |  |  |
| CC(C)(N[C@@H]1CC[C@H](C(=O)N2CCN(c3ccc(Cl)cn3)CC2)[C@@H](c2ccsc2)C1)c1ccc([N+](=O)[O-])cc1 | 100 | 1100 |  |  |  |  |
| COc1ccc([C@@H](C)N[C@@H]2CC[C@H](C(=O)N3CCN(c4ccc(C#N)cn4)CC3)[C@@H](c3ccsc3)C2)cc1 | 1140 | 7050 |  |  |  |  |
| COc1cccc(C2(N[C@@H]3CC[C@H](C(=O)N4CCN(c5ccc(Cl)cn5)CC4)[C@@H](c4ccsc4)C3)CCC2)c1 | 118 | 1020 |  |  |  |  |
| COc1ccc([C@@H](C)N[C@@H]2CC[C@H](C(=O)N3CCN(c4nc5ccccc5s4)CC3)[C@@H](c3ccsc3)C2)cc1 | 4.5 | 24 |  |  |  |  |
| COc1ccc([C@@H](C)N[C@@H]2CC[C@H](C(=O)N3CCN(c4ccccn4)CC3)[C@@H](c3ccsc3)C2)cc1 |  | 330 |  |  |  |  |
| COc1ccc([C@@H](C)N[C@@H]2CC[C@H](C(=O)N3CCN(c4ncccc4Cl)CC3)[C@@H](c3ccsc3)C2)cc1 |  | > 32000 |  |  |  |  |
| COc1ccc(C2(N[C@@H]3CC[C@H](C(=O)N4CCN(c5nc6ccccc6o5)CC4)[C@@H](c4ccsc4)C3)CCC2)cc1 |  |  | Active | < 10 |  |  |
| COc1ccc([C@@H](C)N[C@@H]2CC[C@H](C(=O)N3CCN(c4cccc(Cl)n4)CC3)[C@@H](c3ccsc3)C2)cc1 |  | 7490 |  |  |  |  |

| Structure (SMILES) | IC50 [1] [nM] | IC50 [2] [nM] | Activity (LLC-PK1) | remaining at 0.5 h [3] [%] | IC50 [4] [nM] | IC50 [5] [nM] |
| --- | --- | --- | --- | --- | --- | --- |
| COc1ccc([C@@H](C)N[C@@H]2CC[C@H](C(=O)N3CCN(c4ccc(Cl)cc4)CC3)[C@@H](c3ccsc3)C2)cc1 | 3720 | 3860 |  |  |  |  |
| COc1ccc([C@@H](C)N[C@@H]2CC[C@H](C(=O)N3CCN(c4ccc(C)cn4)CC3)[C@@H](c3ccsc3)C2)cc1 | 74 | 400 |  |  |  |  |
| COc1ccc([C@@H](C)N[C@@H]2CC[C@H](C(=O)N3CCN(c4nccs4)CC3)[C@@H](c3ccsc3)C2)cc1 | 194 | 207 |  |  |  |  |
| CC(C)(N[C@@H]1CC[C@H](C(=O)N2CCN(c3ccc(Cl)cn3)CC2)[C@@H](c2ccsc2)C1)c1ccc(F)cc1 | 17 | 320 |  |  |  |  |
| O=C([C@H]1CC[C@@H](NC2(c3cccc(Br)c3)CCC2)C[C@@H]1c1ccsc1)N1CCN(c2ccc(Cl)cn2)CC1 | 160 | 972 |  |  |  |  |
| COc1ccc([C@@H](C)N[C@@H]2CC[C@H](C(=O)N3CCN(c4ccc(C(F)(F)F)cn4)CC3)[C@@H](c3ccsc3)C2)cc1 |  | 200 |  |  |  |  |
| COc1ccc([C@@H](C)N[C@@H]2CC[C@H](C(=O)N3CCN(c4nnc(C(F)(F)F)s4)CC3)[C@@H](c3ccsc3)C2)cc1 | 42 | 115 |  |  |  |  |
| COc1ccc([C@@H](C)N[C@@H]2CC[C@H](C(=O)N3CCN(c4cc(Cl)ccn4)CC3)[C@@H](c3ccsc3)C2)cc1 |  | 2140 |  |  |  |  |
| COc1ccc([C@@H](C)N[C@@H]2CC[C@H](C(=O)N3CCN(c4nc5ccccc5o4)CC3)[C@@H](c3ccsc3)C2)cc1 | 2.8 | 18 |  |  |  |  |
| COc1ccc(C2(N[C@@H]3CC[C@H](C(=O)N4CCN(c5nc6ccccc6[nH]5)CC4)[C@@H](c4ccsc4)C3)CCC2)cc1 | 1.1 | 3 | Active | < 10 | 5.9 | 11 |
| COc1ccc(C2(N[C@@H]3CC[C@H](C(=O)N4CCN(c5nc6cc(F)ccc6o5)CC4)[C@@H](c4ccsc4)C3)CCC2)cc1 | 0.2 | 0.86 | Active | < 10 |  |  |
| Cc1ccc(C(C)(C)N[C@@H]2CC[C@H](C(=O)N3CCN(c4ccc(Cl)cn4)CC3)[C@@H](c3ccsc3)C2)cc1 | 16 | 211 |  |  |  |  |
| C[C@@H](N[C@@H]1CC[C@H](C(=O)N2CCN(c3ccc(Cl)cn3)CC2)[C@@H](c2ccsc2)C1)c1ccc(Br)cc1 | 134 | 2630 |  |  |  |  |
| COc1ccc(C2(N[C@@H]3CC[C@H](C(=O)N4CCN(c5nc6cc(C)ccc6o5)CC4)[C@@H](c4ccsc4)C3)CCC2)cc1 |  |  | Active | < 10 |  |  |
| COc1ccc(C2(N[C@@H]3CC[C@H](C(=O)N4CCN(c5nc6cc(F)ccc6[nH]5)CC4)[C@@H](c4ccsc4)C3)CCC2)cc1 | 0.42 | 0.66 | Active | < 10 |  |  |
| COc1ccc(C(C)(C)N[C@@H]2CC[C@H](C(=O)N3CCN(c4nc5ccccc5o4)CC3)[C@@H](c3ccsc3)C2)cc1 |  |  | Active | < 10 |  |  |
| COc1ccc(C2(N[C@@H]3CC[C@H](C(=O)N4CCN(c5nc6ccc(F)cc6o5)CC4)[C@@H](c4ccsc4)C3)CCC2)cc1 | 0.18 | 1.3 | Active | < 10 |  |  |
| COc1ccc([C@@H](C)N[C@@H]2CC[C@H](C(=O)N3CCN(c4ncc(Br)s4)CC3)[C@@H](c3ccsc3)C2)cc1 | 14 | 55 |  |  |  |  |
| COc1ccc(C2(N[C@@H]3CC[C@H](C(=O)N4CCN(c5nnc(Br)s5)CC4)[C@@H](c4ccsc4)C3)CCC2)cc1 |  |  | Active | < 10 |  |  |
| COc1ccc([C@@H](C)N[C@@H]2CC[C@H](C(=O)N3CCN(c4ccc(OC)cn4)CC3)[C@@H](c3ccsc3)C2)cc1 |  | 7300 |  |  |  |  |
